A selection: hits, their analogues and other compounds. The true share with any hit is near 4.6%.
Rtt109 HAT inh: inhibitors of C. albicans Rtt109/Vps75 HAT, primary screen, biochemical, ThioGlo CoA-SH fluorescence, plate reader. inhibition, % at 34.9 µM. Histone acetyltransferase RTT109 (Candida albicans (strain SC5314 / ATCC MYA-2876)), …. 330,000 tested, 0.16% active. purified Rtt109/Vps75, 4 h. AID 540336, 2011;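 active = inhibition of at least 50% in every replicate; inconclusive = best replicate reaches 50% inhibition but some replicates fall short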
UCH37 DUB inh: inhibitors of human UCH37 deubiquitinase, primary screen, biochemical, Ub-AMC cleavage, fluorescence; Ubiquitin carboxyl-terminal hydrolase isozyme L5 (Homo sapiens), Q9Y5K5; purified proteasome/UCH37; inhibition, % (test concentration not listed); 330,000 tested, 0.33% active;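 active = mean inhibition over replicate wells above about 20%, limit read from the data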;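 note: 0% = compound-free wells with enzyme and 100% = wells lacking proteasome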
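Signal – fluorescence, ex 355 nm, em 460 nm · System – Proteasome-bound UCH37 · Input – 0.15 nM proteasome as dispensed · Timing – 30 min preincubation with enzyme, 25 min cleavage at room temperature · Read-out basis – percent inhibition of cleavage signal versus uninhibited and no-proteasome wells · Medium – Tris-HCl pH 7.4 with ATP-MgCl2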
HDAC3 inhib: HDAC3 deacetylase inhibitors, primary screen, biochemical, fluorescence, cell-free homogeneous | Histone deacetylase 3 (Homo sapiens), O15379 | recombinant HDAC3, fluorogenic peptide/trypsin coupled | inhibition, % at 8.3 µM | 320,000 tested, 0.15% active | AID 2718, 2010; in the data active = inhibition above about 26%, passing the limit was not always enough; inconclusive = no clear call, values can overlap the other calls
Target sequence (O15379 whole entry, looked up): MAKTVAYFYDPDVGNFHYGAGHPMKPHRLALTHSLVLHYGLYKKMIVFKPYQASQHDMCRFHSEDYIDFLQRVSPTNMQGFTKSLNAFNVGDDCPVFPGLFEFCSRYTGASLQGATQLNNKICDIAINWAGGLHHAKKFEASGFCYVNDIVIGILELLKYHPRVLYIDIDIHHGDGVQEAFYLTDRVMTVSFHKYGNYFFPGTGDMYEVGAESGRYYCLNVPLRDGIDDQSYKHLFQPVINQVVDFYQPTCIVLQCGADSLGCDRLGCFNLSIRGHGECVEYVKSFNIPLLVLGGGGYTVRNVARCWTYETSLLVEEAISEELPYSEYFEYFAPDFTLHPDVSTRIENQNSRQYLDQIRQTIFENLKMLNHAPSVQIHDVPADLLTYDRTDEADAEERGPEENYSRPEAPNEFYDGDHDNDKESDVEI
ALR H2O2 inh: inhibitors of human ALR sulfhydryl oxidase, primary screen, biochemical, H2O2 detection, HRP-luminol luminescence, single point; FAD-linked sulfhydryl oxidase ALR (Homo sapiens), P55789; purified ALR, DTT oxidation; inhibition, % (test concentration not listed); 290,000 tested, 3.8% active; AID 485317, 2010;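 active = mean replicate inhibition above about 79%, with every replicate also reaching it, limit read from the data; inconclusive = only one of the two criteria met; inactive = mean below limit and not every replicate reaching it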
Target sequence (P55789 whole entry, looked up): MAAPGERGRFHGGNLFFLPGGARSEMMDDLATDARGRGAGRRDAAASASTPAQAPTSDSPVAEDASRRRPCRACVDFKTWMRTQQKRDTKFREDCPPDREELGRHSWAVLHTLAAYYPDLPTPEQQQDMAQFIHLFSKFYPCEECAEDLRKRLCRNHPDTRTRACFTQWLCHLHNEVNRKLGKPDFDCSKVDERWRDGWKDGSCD
PfM18AAP inh-1: PfM18AAP inhibitors, malaria aminopeptidase, primary screen, biochemical, QFRET, recombinant enzyme | AID 1822, 2009 | H-Glu-NHMec fluorogenic cleavage | M18 aspartyl aminopeptidase (Plasmodium falciparum 3D7) | inhibition, % at 7.35 µM | 290,000 tested, 1.2% active;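 active = inhibition above the campaign mean inhibition over all tested compounds plus 3 SD, cut at about 28% in these data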;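 note: 0% = plate median of test compound wells and 100% = 2 mM ZnCl2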
FAS-TE inh: FAS thioesterase domain inhibitors, primary screen, biochemical, fluorescence intensity, uHTS; recombinant FAS-TE, OMFH fluorogenic substrate, fluorescence endpoint; inhibition, % at 15 µM; 360,000 tested, 0.67% active;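 active = compounds whose normalised, plate-corrected inhibition of enzyme fluorescence in the single-dose primary screen is 50% or more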;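 note: 0% = DMSO with enzyme and 100% = substrate without enzyme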
PfM18AAP inh-2: PfM18AAP inhibitors, malaria aminopeptidase, confirmation, biochemical, QFRET, recombinant enzyme, triplicate | shares compounds with PfM18AAP inh-1 | H-Glu-NHMec fluorogenic cleavage | inhibition, % at 7.35 µM | 2,400 tested, 28% active | AID 2170, 2009;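 active = mean inhibition over replicate wells above the hit cutoff set for the earlier primary screen, cut at about 29% in these data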;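 note: 0% = median of test compound wells and 100% = 2 mM ZnCl2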
CTSL1 counter: cathepsin L1 inhibitors, retest, confirmation, counter-screen for PFM18AAP inhibitor project, biochemical, QFRET, triplicate; shares compounds with PfM18AAP inh-1; purified cathepsin L1, Z-Leu-Arg-MCA fluorescence; inhibition, % at 5.96 µM; 2,400 tested, under 10 active; AID 2178, 2009;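 active = average inhibition across replicates above the hit cutoff set in the earlier primary screen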;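 note: 0% = median of test compound wells and 100% = Z-Phe-Ala-diazomethylketone 1 µM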
* marks the source's active call; other numbers are inactive results; i = inactive; ? = inconclusive; . = not tested or not shown.

SMILES	Rtt109 HAT inh	UCH37 DUB inh	HDAC3 inhib	ALR H2O2 inh	PfM18AAP inh-1	FAS-TE inh	PfM18AAP inh-2	CTSL1 counter
N#Cc1c(NC(=O)CSc2ncn[nH]2)sc2c1CCCCC2	2	7	0	3	32*	-155	-31	2
O=C(NNC(=O)c1cc(O)c(O)c(O)c1)NC1CCCCC1	0	1	-12	72	46*	-11	11	-3
CC(=O)Nc1ccc(S(=O)(=O)Nn2cnnc2)cc1	5	0	-1	1	37*	-4	36*	6
CCOC(=O)c1c(-c2cccs2)csc1N	-14	3	8	11	36*	2	-42	-2
COc1cccc(C(=O)NN=C(C)c2ccc(NC(=O)Cc3ccccc3)cc2)c1OC	.	-233	.	.	.	.	.	.
Cc1ccc(NC(=S)c2ccc3ccccc3n2)c(C)c1	-4	.	8	-1	42*	12	-1	2
CC(=O)Nc1ccc(-n2cnnn2)cc1	16	5	-1	.	1	-9	.	.
CN1/C(=C\C(=O)c2cccs2)Sc2ccccc21	-11	-18	4	6	54*	-3	-47	-4
CC(C)Cn1c2ccccc2c2cc(C(=O)O)ccc21	-17	4	-6	-16	55*	-3	-43	1
COc1ccccc1Nc1cc(C(=O)N2CCc3ccccc3C2)c2ccccc2n1	.	-30	-1	-15	-15	.	.	.
C=CCc1c(C)nc(-c2ccccc2)nc1N/N=C(\C)c1ccccc1	3	.	.	.	37*	26	-27	0
O=[N+]([O-])c1ccc(NN=Cc2ccc[nH]2)cc1	.	0	.	.	.	.	.	.
COc1ccc(-c2nc(CS(=O)CC(=O)NC(C)CCc3ccccc3)c(C)o2)cc1OC (stereo unspecified)	7	4	-7	99*	-3	0	.	.
CN(C)C(=S)Nc1nc2ccccc2s1	-3	6	.	.	46*	2	-15	5
CC(C)OCCCNC(=S)Nc1ccc(S(N)(=O)=O)cc1	-13	2	9	-4	49*	-17	11	-2
ON=C(c1ccc(Cl)cc1)C1CC1c1ccccc1 (stereo unspecified)	.	5	.	.	.	.	.	.
CC(=NNC(=O)c1cccc(F)c1)c1ccc(Br)s1	.	5	.	.	.	.	.	.
Cc1cc2oc(=O)sc2cc1NS(=O)(=O)c1cccc2cccnc12	16	4	-1	3	26	9	.	.
CCN(CC)c1ccc(NS(=O)(=O)c2ccc(OC)cc2)cc1	2	3	-3	99*	32*	-4	-27	1
O=C(/C=C/c1ccc(O)c(O)c1)NC(=O)c1ccccc1O	9	12	0	96*	77*	-1	62*	-1
CCOC(=O)N1CCN(C(=O)c2cc3c(=O)n4ccccc4nc3s2)CC1	-67	i	-52	-5	0	5	.	.
CC(=O)c1sc2nsc(SCCN3CCCC3)c2c1N	-3	8	6	29	32*	-5	-39	0
O=C(Nc1ccc(Cl)cc1)Nn1cnnc1	-3	1	.	.	68*	-5	57*	0
COc1cc([N+](=O)[O-])ccc1NC(=O)NNC(=O)c1sccc1C	4	3	1	5	53*	8	45*	-2
O=C(NCCC1CCCC1)c1cccs1	-9	0	5	-7	53*	-2	-39	-10
SMILES	Rtt109 HAT inh	UCH37 DUB inh	HDAC3 inhib	ALR H2O2 inh	PfM18AAP inh-1	FAS-TE inh	PfM18AAP inh-2	CTSL1 counter
COC(=O)C1=C(C(=O)c2ccccc2)C(c2cccs2)n2nnnc2N1 (stereo unspecified)	1	5	1	7	55*	-8	-29	-3
NS(=O)(=O)c1ccc(CCNC(=O)c2ccc[nH]c2=S)cc1	-2	6	1	.	43*	-1	7	-9
CC(/C=C/c1ccco1)=NNC(=O)CNc1ccccc1C	.	5	.	.	.	.	.	.
Brc1ccc(C=Nn2cnnc2)s1	.	5	.	.	.	.	.	.
Cc1ccc(O)c(Nc2c3ccccc3nc3ccccc23)c1	5	-29	0	99*	43*	-15	-48	5
Cc1cn2nc(N)c3ccccc3c2n1	5	-121	-3	-4	-12	-5	.	.
Cc1nc2ccccn2c1-c1csc(Nc2ccc(C(=O)O)cc2)n1	4	-5	0	2	43*	-5	23	0
O=C(NN=C/C=C/c1ccco1)c1cccc([N+](=O)[O-])c1	.	4	.	.	.	.	.	.
NC(=O)c1c(NC(=S)Nc2ccc(F)cc2)sc2c1CCCC2	4	-38	-5	90*	35*	0	3	5
O=C(COC(=O)c1ccco1)Nc1ccccc1[N+](=O)[O-]	-5	2	0	1	-8	-3	.	.
COc1ccc(NC(=S)NC(=O)c2ccc(Br)o2)cc1	26	4	.	1	10	5	.	.
O=C(CCCn1c(=S)[nH]c2ccsc2c1=O)Nc1ccc2c(c1)OCO2	19	4	2	5	-3	0	.	.
O=C(NNc1nc2ccccc2o1)c1ccccc1	.	5	3	59	41*	-2	0	0
CCn1c2ccccc2c2cc(C=Nn3cn[nH]c3=S)ccc21	.	-3	.	.	.	.	.	.
NNc1ccc2c(C(F)(F)F)cc(C(F)(F)F)nc2n1	-2	4	0	-3	45*	-8	24	-4
CCC(C=NNC(=O)CCCCC(=O)NN=CC(CC)CC)CC	.	7	.	.	.	.	.	.
CN(N=Cc1ccc(O)cc1O)c1ncc(C(F)(F)F)cc1Cl	.	-4	.	.	.	.	.	.
Cc1c(N/N=C(\C#N)C(=O)c2ccc(Cl)cc2)c(=O)n(-c2ccccc2)n1C	17	12	11	.	4	2	.	.
COc1cc(NC(=O)CC(C)=NNC(=O)c2ccccn2)c(OC)cc1Cl	.	4	.	.	.	.	.	.
Nc1cc(C(F)(F)F)ccc1NCCc1ccccn1	-6	0	2	98*	18	2	.	.
CCCCCC(=O)NN=Cc1ccc([N+](=O)[O-])o1	.	11	.	.	.	.	.	.
Cc1cc(NS(=O)(=O)c2ccccc2)cc(Cl)c1O	7	5	7	99*	67*	-8	-56	-5

Screening data: PubChem BioAssay, several laboratories
